Results: ChEMBL document CHEMBL1138564, “Microwave-induced synthesis and anti-microbial activities of 7,10,11,12-tetrahydrobenzo[c]acridin-8(9H)-one derivatives” (2009)
In brackets after ≈: the same amount, converted by molar mass. Activity calls are given as the source filed them. The calls are words filed in the database; no cut-off is given here.

Legend:
[1] = test system: Escherichia coli; assay: Antimicrobial activity against Escherichia coli NCIM 2065 at 1000 ug/disk after 24 hrs by disk diffusion method; format: functional; conditions: NCIM 2065, 24 h, read-out: DIZ
Summary of the method: (§1)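 Disc diffusion on Mueller–Hinton agar. 100 µl of bacterial suspension at 10⁸ CFU/ml is spread on the plate. Discs carry test compounds at two loadings, dissolved in DMSO; DMSO alone serves as negative control. Ofloxacin disc is the positive reference. Plates are incubated at 37 °C for 24 h, and the inhibition zone diameter is measured.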

[2] = test system: Bacillus subtilis; assay: Antimicrobial activity against Bacillus subtilis NCIM 2063 at 500 ug/disk after 24 hrs by disk diffusion method; format: functional; conditions: NCIM 2063, 24 h, read-out: DIZ; summary of the method: as §1
[3] = test system: Bacillus subtilis; assay: Antimicrobial activity against Bacillus subtilis NCIM 2063 at 1000 ug/disk after 24 hrs by disk diffusion method; format: functional; conditions: NCIM 2063, 24 h, read-out: DIZ; summary of the method: as §1
[4] = test system: Bacillus cereus; assay: Antimicrobial activity against Bacillus cereus NCIM 2155 at 500 ug/disk after 24 hrs by disk diffusion method; format: functional; conditions: NCIM 2155, 24 h, read-out: DIZ; summary of the method: as §1
[5] = test system: Bacillus cereus; assay: Antimicrobial activity against Bacillus cereus NCIM 2155 at 1000 ug/disk after 24 hrs by disk diffusion method; format: functional; conditions: NCIM 2155, 24 h, read-out: DIZ; summary of the method: as §1
[6] = test system: Aliivibrio fischeri; assay: Antimicrobial activity against Vibrio fischeri NCIM 2154 at 500 ug/disk after 24 hrs by disk diffusion method; format: functional; conditions: NCIM 2154, 24 h, read-out: DIZ
Summary of the method: (§2)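 Disc diffusion. 100 µl of bacterial suspension at 10⁸ CFU/ml was spread on Mueller–Hinton agar. Discs loaded with test compound dissolved in DMSO were placed on the lawn, with a DMSO-only disc as negative control. Plates were incubated at 37 °C for 24 h, and the inhibition zone diameter was measured.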

[7] = test system: Rhodococcus corynebacterioides; assay: Antimicrobial activity against Corynebacterium rubrum NCIM 2252 at 500 ug/disk after 24 hrs by disk diffusion method; format: functional; conditions: Rhodococcoides corynebacterioides, NCIM 2252, 24 h; read-out: DIZ; summary of the method: as §1
[8] = test system: Salmonella typhimurium; assay: Antimicrobial activity against Salmonella Typhimurium NCIM 2501 at 1000 ug/disk after 24 hrs by disk diffusion method; format: functional, Salmonella enterica subsp. enterica serovar Typhimurium; conditions: Salmonella enterica, NCIM 2501, 24 h; read-out: DIZ; summary of the method: as §2
[9] = test system: Salmonella typhimurium; assay: Antimicrobial activity against Salmonella Typhimurium NCIM 2501 at 500 ug/disk after 24 hrs by disk diffusion method; format: functional, Salmonella enterica subsp. enterica serovar Typhimurium; conditions: Salmonella enterica, NCIM 2501, 24 h; read-out: DIZ; summary of the method: as §2
[10] = test system: Rhodococcus corynebacterioides; assay: Antimicrobial activity against Corynebacterium rubrum NCIM 2252 at 1000 ug/disk after 24 hrs by disk diffusion method; format: functional; conditions: Rhodococcoides corynebacterioides, NCIM 2252, 24 h; read-out: DIZ; summary of the method: as §1
[11] = test system: Staphylococcus; assay: Antimicrobial activity against Staphylococcus albus NCIM 2178 at 500 ug/disk after 24 hrs by disk diffusion method; format: functional; conditions: NCIM 2178, 24 h, read-out: DIZ; summary of the method: as §2
[12] = test system: Staphylococcus; assay: Antimicrobial activity against Staphylococcus albus NCIM 2178 at 1000 ug/disk after 24 hrs by disk diffusion method; format: functional; conditions: NCIM 2178, 24 h, read-out: DIZ; summary of the method: as §2
[13] = test system: Proteus vulgaris; assay: Antimicrobial activity against Proteus vulgaris NCIM 2027 at 500 ug/disk after 24 hrs by disk diffusion method; format: functional; conditions: NCIM 2027, 24 h, read-out: DIZ; summary of the method: as §1
[14] = test system: Proteus vulgaris; assay: Antimicrobial activity against Proteus vulgaris NCIM 2027 at 1000 ug/disk after 24 hrs by disk diffusion method; format: functional; conditions: NCIM 2027, 24 h, read-out: DIZ; summary of the method: as §1
[15] = test system: Aspergillus flavus; assay: Antimicrobial activity against Aspergillus flavus NCIM 902 at 500 ug/disk after 72 hrs by disk diffusion method; format: functional; conditions: NCIM 902, 72 h, read-out: DIZ
Summary of the method: (§3)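 Disc diffusion on Sabouraud's dextrose agar. 100 µl of fungal suspension at 10⁶ CFU/ml is spread on the plate. Discs carry test compounds at two loadings in DMSO; DMSO alone is the negative control. Clotrimazole disc is the positive reference. Plates are incubated at 27 °C for 72 h, and the zone of inhibition diameter is measured.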

[16] = test system: Aspergillus flavus; assay: Antimicrobial activity against Aspergillus flavus NCIM 902 at 1000 ug/disk after 72 hrs by disk diffusion method; format: functional; conditions: NCIM 902, 72 h, read-out: DIZ; summary of the method: as §3
[17] = test system: Rhodotorula mucilaginosa; assay: Antimicrobial activity against Rhodotorula rubra NCIM 3174 at 500 ug/disk after 72 hrs by disk diffusion method; format: functional; conditions: NCIM 3174, 72 h, read-out: DIZ
Summary of the method: (§4)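 Fungal disc diffusion. 100 µl of suspension at 10⁶ CFU/ml was spread on Sabouraud's dextrose agar. Discs carrying test compound in DMSO were applied, with a DMSO-only disc as negative control. Plates were incubated at 27 °C for 72 h, and the zone of inhibition diameter was measured.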

[18] = test system: Rhodotorula mucilaginosa; assay: Antimicrobial activity against Rhodotorula rubra NCIM 3174 at 1000 ug/disk after 72 hrs by disk diffusion method; format: functional; conditions: NCIM 3174, 72 h, read-out: DIZ; summary of the method: as §4
[19] = test system: Aspergillus fumigatus; assay: Antimicrobial activity against Aspergillus fumigatus NCIM 902 at 500 ug/disk after 72 hrs by disk diffusion method; format: functional; summary of the method: as §3
[20] = test system: Aspergillus parasiticus; assay: Antimicrobial activity against Aspergillus parasiticus NCIM 904 at 1000 ug/disk after 72 hrs by disk diffusion method; format: functional; conditions: NCIM 904, 72 h, read-out: DIZ; summary of the method: as §3
[21] = test system: Penicillium chrysogenum; assay: Antimicrobial activity against Penicillium chrysogenum NCIM 707 at 500 ug/disk after 72 hrs by disk diffusion method; format: functional; summary of the method: as §3
[22] = test system: Lipomyces lipofer; assay: Antimicrobial activity against Lipomyces lipofer NCIM 3252 at 1000 ug/disk after 72 hrs by disk diffusion method; format: functional; conditions: NCIM 3252, 72 h, read-out: DIZ; summary of the method: as §3
[23] = test system: Klebsiella aerogenes; assay: Antimicrobial activity against Klebsiella aerogenes NCIM 2239 at 500 ug/disk after 24 hrs by disk diffusion method; format: functional; summary of the method: as §1
[24] = test system: Pseudomonas aeruginosa; assay: Antimicrobial activity against Pseudomonas aeruginosa NCIM 2200 at 1000 ug/disk after 24 hrs by disk diffusion method; format: functional; summary of the method: as §1
[25] = test system: Pseudomonas aeruginosa; assay: Antimicrobial activity against Pseudomonas aeruginosa NCIM 2200 at 500 ug/disk after 24 hrs by disk diffusion method; format: functional; summary of the method: as §2
[26] = test system: Aspergillus flavus; assay: Antimicrobial activity against Aspergillus flavus NCIM 902 after 72 hrs by serial dilution method; format: functional; conditions: NCIM 535, 72 h, in the assay text read “NCIM 535” for “NCIM 902”
Summary of the method: (§5)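 MIC by broth dilution in Sabouraud's dextrose broth, only for fungi sensitive in disc diffusion. Two-fold serial dilutions of compounds are made in 1 ml broth per tube, range 3.9 to 1000. Inoculated tubes are incubated at 27 °C for 72 h.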

[27] = test system: Rhodotorula mucilaginosa; assay: Antimicrobial activity against Rhodotorula rubra NCIM 3174 after 72 hrs by serial dilution method; format: functional; conditions: NCIM 3174, 72 h
Summary of the method: (§6)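 MIC by broth dilution in Sabouraud's dextrose broth, run only on fungi found sensitive in the disc assay. Twofold serial dilutions were made in 1 ml broth per tube, covering 3.9 to 1000. Inoculated tubes were incubated at 27 °C for 72 h.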

[28] = test system: Aspergillus parasiticus; assay: Antimicrobial activity against Aspergillus parasiticus NCIM 904 after 72 hrs by serial dilution method; format: functional; conditions: NCIM 904, 72 h; summary of the method: as §5
[29] = test system: Trichoderma viride; assay: Antimicrobial activity against Trichoderma viride NCIM 1195 after 72 hrs by serial dilution method; format: functional; conditions: NCIM 1195, 72 h; summary of the method: as §6
[30] = test system: Trichoderma viride; assay: Antimicrobial activity against Trichoderma viride NCIM 1195 at 1000 ug/disk after 72 hrs by disk diffusion method; format: functional; conditions: NCIM 1195, 72 h, read-out: DIZ; summary of the method: as §4
[31] = test system: Escherichia coli; assay: Antimicrobial activity against Escherichia coli NCIM 2065 after 24 hrs by serial dilution method; format: functional; conditions: NCIM 2065, 24 h
Summary of the method: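 Broth dilution MIC in nutrient broth, run only for organisms found sensitive in disc diffusion. Compounds are two-fold serially diluted in 1 ml sterile broth per tube, spanning 3.9 to 1000. Inoculated tubes are incubated at 37 °C for 24 h.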

[32] = test system: Aliivibrio fischeri; assay: Antimicrobial activity against Vibrio fischeri NCIM 2154 after 24 hrs by serial dilution method; format: functional; conditions: NCIM 2154, 24 h

| SMILES | zone of inhibition at 1000 µg/disc [1] [mm] | zone of inhibition at 500 µg/disc [2] [mm] | zone of inhibition at 1000 µg/disc [3] [mm] | zone of inhibition at 500 µg/disc [4] [mm] | zone of inhibition at 1000 µg/disc [5] [mm] | zone of inhibition at 500 µg/disc [6] [mm] | zone of inhibition at 500 µg/disc [7] [mm] | zone of inhibition at 1000 µg/disc [8] [mm] | zone of inhibition at 500 µg/disc [9] [mm] | zone of inhibition at 1000 µg/disc [10] [mm] | zone of inhibition at 500 µg/disc [11] [mm] | zone of inhibition at 1000 µg/disc [12] [mm] | zone of inhibition at 500 µg/disc [13] [mm] | zone of inhibition at 1000 µg/disc [14] [mm] | zone of inhibition at 500 µg/disc [15] [mm] | zone of inhibition at 1000 µg/disc [16] [mm] | zone of inhibition at 500 µg/disc [17] [mm] | zone of inhibition at 1000 µg/disc [18] [mm] | zone of inhibition at 1000 µg/disc [20] [mm] | zone of inhibition at 1000 µg/disc [22] [mm] | also measured |
| --- | --- | --- | --- | --- | --- | --- | --- | --- | --- | --- | --- | --- | --- | --- | --- | --- | --- | --- | --- | --- | --- |
| O=C1CCCC2=C1C(c1ccc(Cl)cc1)c1ccc3ccccc3c1N2 (centres undefined) | 8 | 8 | 12 | 10 | 13 | 8 | 7 | 11 | 9 | 8 | 8 | 10 | 7 | 9 | 7 | 10 | 12 | 16 | 12 | 9 | zone of inhibition at 500 µg/disc ([19]; NCIM 902, 72 h, read-out: DIZ): 8 mm; zone of inhibition at 500 µg/disc ([21]; NCIM 707, 72 h, read-out: DIZ): 7 mm; diameter of the inhibition zone (DIZ) [23]: inactive; zone of inhibition at 1000 µg/disc ([24]; NCIM 2200, 24 h, read-out: DIZ): 10 mm; zone of inhibition at 500 µg/disc ([25]; NCIM 2200, 24 h, read-out: DIZ): 7 mm; MIC [26]: 62.5 µg/mL (≈ 174 µM); MIC [27]: 3.9 µg/mL (≈ 10.8 µM); MIC [28]: 31.2 µg/mL (≈ 86.7 µM); MIC [29]: 125 µg/mL (≈ 347 µM); zone of inhibition at 1000 µg/disc [30]: 8 mm; MIC [31]: 62.5 µg/mL (≈ 174 µM); MIC [32]: 62.5 µg/mL (≈ 174 µM) |
| O=C1CCCC2=C1C(c1cccc([N+](=O)[O-])c1)c1ccc3ccccc3c1N2 (centres undefined) | 12 | 10 | 12 | 7 | 10 | 7 | 7 | 10 | 7 | 8 | 8 | 11 | 7 | 9 | 8 | 12 | 10 | 14 | 13 | 10 | diameter of the inhibition zone (DIZ) [19]: inactive; diameter of the inhibition zone (DIZ) [21]: inactive; zone of inhibition at 500 µg/disc ([23]; NCIM 2239, 24 h, read-out: DIZ): 7 mm; diameter of the inhibition zone (DIZ) [24]: inactive; diameter of the inhibition zone (DIZ) [25]: inactive; MIC [26]: 31.2 µg/mL (≈ 84.2 µM); MIC [27]: 3.9 µg/mL (≈ 10.5 µM); MIC [28]: 15.6 µg/mL (≈ 42.1 µM); MIC [29]: 62.5 µg/mL (≈ 169 µM); zone of inhibition at 1000 µg/disc [30]: 10 mm; MIC [31]: 31.2 µg/mL (≈ 84.2 µM); MIC [32]: 125 µg/mL (≈ 337 µM) |
